This is an account of results in ChEMBL document CHEMBL3108729, “Design, synthesis and anticonvulsant evaluation of N-(benzo[d]thiazol-2-ylcarbamoyl)-2-methyl-4-oxoquinazoline-3(4H)-carbothioamide derivatives: a hybrid pharmacophore approach” (Eur J Med Chem, 2013).

The nature of data set [1]: Protective index, ratio of TD50 for neurotoxicity to ED50 for protection against pentylenetetrazole-induced seizure in albino rat after 4 hrs. The conditions noted are these: in vivo, read-out: Ratio TD50/ED50. In kind it is toxicity, organism-based. In outline:
(§1)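 Rats received oral doses in groups of eight at the time of peak effect, with at least three points in the 10–90% range for seizure protection or minimal neurotoxicity. ED50, TD50 and 95% confidence intervals were computed by regression, and PI was calculated as TD50/ED50.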

Data set [2] concerns Rattus norvegicus. Put plainly: Anticonvulsant activity in Wistar rat assessed as inhibition of GABA-induced seizures measuring minimum GABA level per 100 mg whole brain required for 50 % inhibition at 30 mg/kg, po for 7 days (reference value: 51.5 +/- 2.60 ug/100 mg brain). Format: functional. In outline: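 Adult Wistar rats in groups of six were dosed orally at 30 mg/kg for 7 days. Whole-brain GABA was then measured enzymatically in ethanol extracts as µg/100 mg tissue. Values are mean ± SEM of six rats versus control (Student's t test).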

In data set [3] the test system is Mus musculus. Put plainly: Neurotoxicity in ip dosed albino mouse after 4 hrs by rotorod test. In kind it is toxicity, organism-based. The conditions noted are these: in vivo. In outline:
(§2)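 Swiss mice, four per dose, received 30, 100 or 300 mg/kg i.p. and were placed on a rotorod at 0.5 and 4 h. Neurotoxicity meant failure to keep balance for 1 min. The value reported is the minimum dose affecting half or more of the mice.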
For orientation: The rotarod test checks motor coordination on a turning rod.

Data set [4] concerns Rattus norvegicus. Put plainly: Anticonvulsant activity in po dosed albino rat assessed as protection against pentylenetetrazole-induced seizure after 4 hrs. Format: functional.
Data set [5] concerns Mus musculus. Description: Anticonvulsant activity in ip dosed albino mouse assessed as protection against AMPA-induced tonic phase of seizures after 30 mins. In kind it is functional. The conditions noted are these: 0.5 h. In outline:
(§3)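 Mice were dosed i.p. over 10–100 µmol/kg. After 30 min, AMPA was injected i.c.v. into a lateral ventricle under ether anaesthesia, at 9.7 nmol for clonus or 11.7 nmol for forelimb tonic extension. Mice were observed singly for 30 min. ED50 values with 95% confidence limits were derived from dose–response data.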

The subject of data set [6] is Rattus norvegicus. Description: Anticonvulsant activity in Wistar rat assessed as inhibition of GABA-induced seizures measuring minimum GABA level per 100 mg whole brain required for 50 % inhibition at 100 mg/kg, ip as single dose measured after 2 hrs (reference value: 46.4 +/- 5.50 ug/100 mg brain). The note with it: route intraperitoneal. Format: functional.
For data set [7], the system named is Mus musculus. Description: Anticonvulsant activity in ip dosed albino mouse assessed as protection against AMPA-induced clonic phase of seizures after 30 mins. The conditions noted are these: 0.5 h. In kind it is functional. In outline:
as §3

In data set [8] the test system is Mus musculus. Put plainly: Anticonvulsant activity in ip dosed albino mouse assessed as protection against maximal electroshock-induced seizures after 4 hrs. Format: functional. The note with it: read-out: MED. Background: Protection in the maximal electroshock model is a classic sign of anticonvulsant action.
Data set [9] relates to Mus musculus. Description: Anticonvulsant activity in ip dosed albino mouse assessed as protection against 6 Hz electroshock-induced seizures after 2 hrs. Format: functional.
The test system of data set [10] is Rattus norvegicus. Description: Hepatotoxicity in albino rat assessed as change in SGOT level at 30 mg/kg, po for 14 days (reference value: 74.2+/-5.95 units/ml). In kind it is toxicity, organism-based. Set-up: dose 30 mg/kg, route oral. The conditions noted are these: in vivo, 336 h.
In data set [11] the test system is Mus musculus. Description: Neurotoxicity in ip dosed albino mouse after 0.5 hrs by rotorod test. In kind it is toxicity, organism-based. The conditions noted are these: in vivo. In outline: as §2
Data set [12] can be described thus: Neurotoxicity in po dosed albino rat after 4 hrs. The conditions noted are these: in vivo. In kind it is toxicity, organism-based.
The nature of data set [13]: Protective index, ratio of TD50 for neurotoxicity to ED50 for protection against maximal electroshock-induced seizure in albino rat after 4 hrs. In kind it is toxicity, organism-based. The conditions noted are these: in vivo, read-out: Ratio TD50/ED50. In outline:
as §1

In data set [14] the test system is Rattus norvegicus. Put plainly: Anticonvulsant activity in po dosed albino rat assessed as protection against maximal electroshock-induced seizures after 4 hrs. In kind it is functional.
Data set [15] deals with Mus musculus. Put plainly: Anticonvulsant activity in ip dosed albino mouse assessed as protection against maximal electroshock-induced seizures after 0.5 hrs. The note with it: read-out: MED. Format: functional.
Data set [16] has as its system Rattus norvegicus. Description: Hepatotoxicity in albino rat assessed as change in SGPT level at 30 mg/kg, po for 14 days (reference value: 46.1+/-5.25 units/ml). In kind it is toxicity, organism-based. Set-up: dose 30 mg/kg, route oral. The conditions noted are these: in vivo, 336 h.
Data set [17] relates to Rattus norvegicus. Put plainly: Anticonvulsant activity in po dosed albino rat assessed as protection against pentylenetetrazole-induced seizure after 0.5 hrs. Format: functional.
Data set [18] is described as follows: Neurotoxicity in po dosed albino rat after 0.5 hrs. Format: toxicity, organism-based. The note with it: in vivo.
Data set [19] can be described thus: Protective index, ratio of TD50 for neurotoxicity to ED50 for protection against maximal electroshock-induced seizure in albino rat after 0.5 hrs. Format: toxicity, organism-based. The note with it: in vivo, read-out: Ratio TD50/ED50. Summed up:
as §1

Data set [20] is described as follows: Protective index, ratio of TD50 for neurotoxicity to ED50 for protection against pentylenetetrazole-induced seizure in albino rat after 0.5 hrs. Format: toxicity, organism-based. The conditions noted are these: in vivo, read-out: Ratio TD50/ED50. Summed up: as §1
The test system of data set [21] is Mus musculus. Put plainly: Neurotoxicity in albino mouse at 300 mg/kg, ip after 4 hrs by rotorod test. Format: toxicity, organism-based. Set-up: dose 300 mg/kg, route intraperitoneal. The note with it: in vivo. In outline:
as §2

Data set [22] deals with Rattus norvegicus. Description: Anticonvulsant activity in po dosed albino rat assessed as protection against maximal electroshock-induced seizures after 0.5 hrs. Format: functional.

Structures are written as SMILES. A value given as a limit tells only on which side of the number the result lay.

Regarding `Cc1nc2ccccc2c(=O)n1C(=S)NC(=O)Nc1nc2ccc(Cl)cc2s1`, the values for the selectivity ratio at 4 h in [1] and in data set [13] were more than 3.4 and more than 17, respectively. The GABA level in data set [2] turned out to be 111 µg/100 mg brain; in data set [6], 92.1 µg/100 mg brain. The MTC in data set [3] and in data set [11] was 300 mg/kg throughout. For the same compound, the ED50 (as a rule, the dose at which the effect has come halfway, by size or by number of responders) turned out to be 722 µmol/kg in data set [4]; 56.9 µmol/kg in [5]; 70.3 µmol/kg in data set [7]; 1230 µmol/kg in data set [9]; 142 µmol/kg in [14]. For the same compound, the minimal effective dose came to 100 mg/kg in data set [8] and 30 mg/kg in [15]. The values for the Activity in data set [10] and in data set [16] were 71.2 U/ml and 48.5 U/ml, respectively. Also, in data set [12], the TD50 (in general, the 50% point of the dose-response relation for the toxic effect studied) at 4 h was more than 2500 µmol/kg.

Take `Cc1nc2ccccc2c(=O)n1C(=S)NC(=O)Nc1nc2ccc(OC(F)(F)F)cc2s1`: the figures for the GABA level in [2] and in data set [6] were 68.2 µg/100 mg brain and 75.5 µg/100 mg brain, respectively. Moreover, the ED50 is 28.5 µmol/kg in data set [5], 37.9 µmol/kg in data set [7], 510 µmol/kg in data set [17] and 82.5 µmol/kg in data set [22]. The minimal effective dose in [8] and in data set [15] was 30 mg/kg each time. This compound also yielded a TD50 at 0.5 h in [18] of more than 2150 µmol/kg. Further, the Activity is on record as 72.4 U/ml in data set [10], “Non-toxic” in [21] and 44.7 U/ml in data set [16]. In [11], the MTC was determined as 300 mg/kg. For the same compound, the selectivity ratio at 0.5 h in data set [19] was more than 26; in [20], more than 4.2.
